Drawing on ChEMBL document CHEMBL1157245, “Bromophenols coupled with methyl gamma-ureidobutyrate and bromophenol sulfates from the red alga Rhodomela confervoides” (J Nat Prod, 2006), this text covers IC50 for 9 molecules.

Assay type in all cases: functional, cell-based
Assay [1] has as its system HCT-8. As to the kind of experiment: Cytotoxicity against human HCT8 cells after 96 hrs by MTT assay. Conditions: HCT-8, 96 h. The gist of the method:
(§1)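 Cell lines from ATCC, grown in RPMI 1640 with 10% FBS plus penicillin/streptomycin at 37 °C, 5% CO2. Seeded at 1200 cells/well; compounds added 24 h later at five concentrations from DMSO stocks (final DMSO 0.1%), triplicate wells.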

For assay [2], the system named is A2780. As to the kind of experiment: Cytotoxicity against human A2780 cells after 96 hrs by MTT assay. Conditions: A2780, 96 h. The gist of the method:
as §1
In general terms: Formazan colour is commonly taken as a measure of viable cells.

Assay [3] deals with BGC-823. Description: Cytotoxicity against human BGC823 cells after 96 hrs by MTT assay. Conditions: BGC-823, 96 h. Summed up:
as §1

Assay [4] deals with A549. Description: Cytotoxicity against human A549 cells after 96 hrs by MTT assay. Conditions: A549, 96 h. The gist of the method: as §1
Assay [5] has as its system Bel-7402. Description: Cytotoxicity against human BEL-7402 cells after 96 hrs by MTT assay. Conditions: Bel-7402, 96 h. Summed up: as §1

Consider `COC(=O)CCCNC(=O)NCc1cc(O)c(O)c(Br)c1Cc1cc(O)c(O)c(Br)c1Br`, for which the 50% inhibitory concentration (IC50) in assay [1], in assay [2], in assay [3], in assay [4] and in assay [5] was more than 10 µg/mL in each case.
For `O=S(=O)(O)OCCc1cc(O)c(O)c(Br)c1`, the IC50 amounted to 18.8 µM in assay [1]; 20.8 µM in assay [2]; 19.1 µM in assay [3]; 18.5 µM in assay [4]; 20.4 µM in assay [5].
The matching figures for `O=c1[nH]cc(F)c(=O)[nH]1` [FLUOROURACIL]: 4.2 µM, 5 µM, 5.4 µM, 1.4 µM and 4.2 µM.
As to `O=S(=O)(O)OCCc1cc(O)c(O)c(Br)c1Br`, the 50% inhibitory concentration (IC50) in assay [1] came to 14.6 µM; in assay [2], 9.4 µM; in assay [3], 14 µM; in assay [4] it was 14.7 µM; in assay [5] it was 14.8 µM.
The matching figures for `COC(=O)CCCNC(=O)NCc1cc(O)c(O)c(Br)c1Br`: more than 10 µg/mL, more than 10 µg/mL, more than 10 µg/mL, more than 10 µg/mL and more than 10 µg/mL.
With `O=S(=O)(O)OCCc1cc(O)c(O)c(Br)c1Cc1cc(O)c(O)c(Br)c1Br`, the half-maximal inhibitory concentration (IC50) in assay [1] is 12.1 µM; in assay [2], more than 16.9 µM; in assay [3], 15.1 µM; in assay [4], 14.5 µM; in assay [5], 13.5 µM.
For `COC(=O)CCCN(Cc1cc(O)c(O)c(Br)c1Br)C(=O)NCc1cc(O)c(O)c(Br)c1Br`, the half-inhibitory concentration (IC50) in assay [1], in assay [2], in assay [3], in assay [4] and in assay [5] was more than 10 µg/mL in each case.
With `COC(=O)CCCNC(=O)N(Cc1cc(O)c(O)c(Br)c1Br)Cc1cc(O)c(O)c(Br)c1Cc1cc(O)c(O)c(Br)c1Br`, the IC50 in assay [1], in assay [2], in assay [3], in assay [4] and in assay [5] was more than 10 µg/mL each time.
For `OCCc1cc(O)c(O)c(Br)c1Br`, the IC50 in assay [1] was found to be 15.4 µM; in assay [2], 19.9 µM; in assay [3] it was 20.2 µM; in assay [4], 19.7 µM; in assay [5], 19.4 µM.

Broadly, the IC50 is the concentration that gives 50% inhibition. A low value points to greater potency in that assay.
